Data reported in article PMC6522132 (Cell chemical biology, 2017).

What was measured:
wt-EphA4 LBD = wt-EphA4 LBD (Homo sapiens, UniProt P54764); assay: Isothermal titration calorimetry; format: binding; conditions: result in words
EphA4-LBD = EphA4-LBD (Homo sapiens, UniProt P54764); assay: NMR ligand titration; format: binding; conditions: result in words
In short: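 Purified human EphA4 ligand-binding domain (LBD), 13Cε-methionine-labelled for the titration, in 50 mM potassium phosphate pH 6.5 with 100 mM NaCl, at 27 °C. 2D [13C,1H]- or [15N,1H]-HSQC spectra of 50 μM LBD were compared with and without test compound. The compound was titrated at 10–50 μM against a DMSO control, and binding was read as chemical-shift changes.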

Sequence of wt-EphA4 LBD (P54764 30-209 limits assumed): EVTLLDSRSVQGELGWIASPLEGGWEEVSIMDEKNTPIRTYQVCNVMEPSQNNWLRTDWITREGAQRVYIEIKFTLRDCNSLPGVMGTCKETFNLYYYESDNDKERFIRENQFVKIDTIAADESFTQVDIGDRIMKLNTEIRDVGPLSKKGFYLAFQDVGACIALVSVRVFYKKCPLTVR
Sequence of EphA4-LBD (P54764 30-209 limits assumed): as above

## CC[C@H]1CN2CC[C@]3(C(=O)Nc4ccccc43)[C@@H]2C[C@@H]1/C(=C\OC)C(=O)OC [rhyncophilin]
wt-EphA4 LBD
  binding to EphA4-LBD in ITC assay: inactive
EphA4-LBD
  binding to EphA4-LBD in NMR assay: inactive
